# According to publication PMC9558256 (ACS Omega, 2022):
# Legend:
# [1] = tested on: P. falciparum resistant strain F32-ART; assay: Antiplasmodial activity; assay type: cell-based; conditions: Plasmodium falciparum, F32, read-out: P. falciparum F32ART IC50
# How it was run: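 Test compounds screened against artemisinin-resistant P. falciparum F32-ART (selected after 144 intermittent, increasing artemisinin doses) by SYBR Green at 1 and 10 μM, in triplicate, in two independent experiments. Compounds giving around or above 50% growth inhibition at 10 μM were retested at four doses, each in triplicate, to derive IC50.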
# [2] = Cytotoxicity on Vero cells; assay type: cell-based; conditions: African green monkey
# [3] = tested on: L. donovani intramacrophage amastigote forms (LV9); assay: In vitro antileishmanial evaluation on intramacrophage amastigotes; assay type: cell-based; conditions: Leishmania donovani, RAW264.7, 48 h, read-out: L. donovani IC50
# How it was run: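 RAW 264.7 macrophages were infected with L. donovani LV9 axenic amastigotes at 10 parasites per macrophage. Test compound was added 24 h post-infection for 48 h, with top concentrations set from RAW 264.7 cytotoxicity. Parasite growth reduction was read by SYBR Green incorporation and IC50 derived by regression. Miltefosine served as reference drug.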
# [4] = Cytotoxicity on RAW 264.7 macrophages; assay type: cell-based; conditions: mouse
# M. tuberculosis H37Rv = assay: MIC determination by resazurin reduction microplate assay; assay type: cell-based, Mycobacterium tuberculosis; conditions: MIC comparison with literature BNF15
# [5] = tested on: L. donovani axenic amastigotes (LV9); assay: In vitro antileishmanial evaluation on axenic amastigotes; assay type: cell-based; conditions: Leishmania donovani, read-out: IC50 on the axenic form of L. donovani
SMILES,IC50 [1] [µM],CC50 [2] [µM],IC50 [3] [µM],CC50 [4] [µM],fold less active than BNF15 against M. tuberculosis (M. tuberculosis H37Rv),IC50 [5] [µM]
"CCCCNc1oc2c(c1C1CCN(Cc3ccccc3)CC1)C(=O)c1ccccc1C2=O [Compound 27, 3-(1-Benzylpiperidin-4-yl)-2-(butylamino)naphtho[2,3-b]furan-4,9-dione]",4,24,–,–,–,–
"CC(C)(C)Nc1oc2c(c1-c1cccc(Br)c1)C(=O)c1ccccc1C2=O [Compound 10, 3-(3-Bromophenyl)-2-(tert-butylamino)naphtho[2,3-b]furan-4,9-dione]",> 10,–,–,–,–,–
"CCCCCCCCCCCCCCCCOP(=O)([O-])OCC[N+](C)(C)C [miltefosine, reference compound]",–,–,1.46,22.6,–,–
"CC(C)(C)Nc1oc2c(c1-c1cc3ccccc3[nH]1)C(=O)c1ccccc1C2=O [Compound 14, 2-(tert-Butylamino)-3-(1H-indol-2-yl)naphtho[2,3-b]furan-4,9-dione]",> 10,–,–,–,–,–
"CC(C)(C)Nc1oc2c(c1-c1ccc(Cl)cc1)C(=O)c1ccccc1C2=O [Compound 9, 2-(tert-Butylamino)-3-(4-chlorophenyl)naphtho[2,3-b]furan-4,9-dione]",> 10,–,–,–,–,–
"CC(C)(C)Nc1oc2c(c1C1CCN(Cc3ccccc3)CC1)C(=O)c1ccccc1C2=O [Compound 17, 3-(1-Benzylpiperidin-4-yl)-2-(tert-butylamino)naphtho[2,3-b]furan-4,9-dione]",2.5,86,–,–,about 7 fold,–
"O=C1c2ccccc2C(=O)c2c1oc(NC1CCCCC1)c2-c1ccc(Cl)cc1 [Compound 18, 3-(4-Chlorophenyl)-2-(cyclohexylamino)naphtho[2,3-b]furan-4,9-dione]",11,50,9.41,54.2,–,< 10
"Cn1ncc2cc(-c3c(NC4CCCCC4)oc4c3C(=O)c3ccccc3C4=O)ccc21 [Compound 20, 2-(Cyclohexylamino)-3-(1-methyl-1H-indazol-5-yl)naphtho[2,3-b]furan-4,9-dione]",10,–,–,–,–,–
"Cn1ncc2cc(-c3c(NC(C)(C)C)oc4c3C(=O)c3ccccc3C4=O)ccc21 [Compound 13, 2-(tert-Butylamino)-3-(1-methyl-1H-indazol-5-yl)naphtho[2,3-b]furan-4,9-dione]",> 10,–,–,–,–,–
"O=C1c2ccccc2C(=O)c2c1oc(NC1CCCCC1)c2C1CCN(Cc2ccccc2)CC1 [Compound 22, 3-(1-Benzylpiperidin-4-yl)-2-(cyclohexylamino)naphtho[2,3-b]furan-4,9-dione]",3.6,36,–,–,–,–
"O=C1C(O)=C([C@H]2CC[C@H](c3ccc(Cl)cc3)CC2)C(=O)c2ccccc21 [atovaquone (7), atovaquone, reference compound]",0.001,6,11.1,44,–,–
"CCCCNc1oc2c(c1-c1ccc(Cl)cc1)C(=O)c1ccccc1C2=O [Compound 23, 2-(Butylamino)-3-(4-chlorophenyl)naphtho[2,3-b]furan-4,9-dione]",> 10,–,–,–,–,–
"CCCCNc1oc2c(c1-c1ccc([N+](=O)[O-])o1)C(=O)c1ccccc1C2=O [Compound 26, 2-(Butylamino)-3-(5-nitrofuran-2-yl)naphtho[2,3-b]furan-4,9-dione]",> 10,–,–,–,–,–
"CC(C)(C)Nc1oc2c(c1C1CCN(C(=O)OC(C)(C)C)CC1)C(=O)c1ccccc1C2=O [Compound 16, tert-Butyl 4-(2-(tert-Butylamino)-4,9-dioxo-4,9-dihydronaphtho[2,3-b]furan-3-yl)piperidine-1-carboxylate]",> 10,–,6.97,49.2,–,< 10
"COc1cc(-c2c(NC(C)(C)C)oc3c2C(=O)c2ccccc2C3=O)cc(OC)c1OC [Compound 11, 2-(tert-Butylamino)-3-(3,4,5-trimethoxyphenyl)naphtho[2,3-b]furan-4,9-dione]",> 10,–,–,–,–,–
"O=C1C=C(O)C(=O)c2ccccc21 [lawsone (1), 2-hydroxy-1,4-naphthoquinone, reference compound]",> 10,–,6.27,44,–,–
"CC(C)(C)Nc1oc2c(c1-c1ccc([N+](=O)[O-])o1)C(=O)c1ccccc1C2=O [Compound 15, 2-(tert-Butylamino)-3-(5-nitrofuran-2-yl)naphtho[2,3-b]furan-4,9-dione]",> 10,–,–,–,–,–
"CCCCNC=C1C(=O)C(=O)c2ccccc2C1=O [Compound 29, 3-((Butylamino)methylene)naphthalene-1,2,4(3H)-trione]",1.9,> 50,6.33,46.5,–,< 10
"COc1cc(-c2c(NC3CCCCC3)oc3c2C(=O)c2ccccc2C3=O)cc(OC)c1OC [Compound 19, 2-(Cyclohexylamino)-3-(3,4,5-trimethoxyphenyl)naphtho[2,3-b]furan-4,9-dione]",6,> 100,–,–,–,–
"CC(C)(C)NC=C1C(=O)C(=O)c2ccccc2C1=O [Compound 28, 3-((tert-Butylamino)methylene)naphthalene-1,2,4(3H)-trione]",1.4,> 50,3.5,> 100,–,< 10
"COc1ccc(-c2c(NC(C)(C)C)oc3c2C(=O)c2ccccc2C3=O)cc1OC [Compound 12, 2-(tert-Butylamino)-3-(3,4-dimethoxyphenyl)naphtho[2,3-b]furan-4,9-dione]",> 10,–,–,–,–,–
"CCCCNc1oc2c(c1-c1cc(OC)c(OC)c(OC)c1)C(=O)c1ccccc1C2=O [Compound 24, 2-(Butylamino)-3-(3,4,5-trimethoxyphenyl)naphtho[2,3-b]furan-4,9-dione]",9,> 100,–,–,–,–
"O=C1c2ccccc2C(=O)c2c1oc(NC1CCCCC1)c2-c1ccc([N+](=O)[O-])o1 [Compound 21, 2-(Cyclohexylamino)-3-(5-nitrofuran-2-yl)naphtho[2,3-b]furan-4,9-dione]",> 10,–,–,–,–,–
